We go through eleven molecules from ChEMBL document CHEMBL1933043.

Series [1] in a line: Cytotoxicity against MDCK cells after 4 days. The class given is cell-based, Canis lupus familiaris. The settings on record: dog, read-out: TD50. The procedure, abridged: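 MDCK cells exposed to compounds at 0.1–150 μM with trypsin (10 μg/mL) for up to 4 days. Cells were inspected microscopically. TD50 was taken as the dose causing 50% cell death.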
The nature of series [2]: Therapeutic index, ratio of TD50 for MDCK cells to ED50 for influenza A virus (A/swine/OH/511445/2007(H1N1)) Oh7. The class given is cell-based. The settings on record: dog, read-out: Ratio TD50/ED50. The procedure, abridged:
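MDCK cells infected with swine influenza A/swine/OH/511445/2007 (H1N1, Oh7) and incubated with compound at 0.1–150 μM plus trypsin (10 μg/mL) for up to 4 days. Cytopathic effect was scored, and replication was confirmed by immunofluorescence and Western blot against viral nucleoprotein or whole virus. ED50 is the dose giving 50% virus reduction, and TD50 the dose giving 50% cell death. TI is TD50/ED50.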

The subject of another series is Influenza A virus. In words: Antiviral activity against influenza A virus (A/swine/OH/511445/2007(H1N1)) Oh7 infected in MDCK cells assessed as inhibition of viral replication after 4 days by quantitative RT-PCR. The settings on record: (A/swine/OH/511445/2007(H1N1)) Oh7, MDCK, 96 h, read-out: ED50 (the source's name). It is filed as functional.

The structures appear in SMILES notation.

Regarding `O=C(Oc1c(-c2ccc(O)c(O)c2)oc2cc(O)cc(O)c2c1=O)c1cc(O)c(O)c(O)c1`, the CC50 at 96 h in series [1] stood at 90.2 µM. Besides, the selectivity ratio in series [2] was 9.9. The EC50 in the series with Influenza A virus was 9.1 µM.

As to `O=C(Oc1c(-c2ccc(O)c(O)c2)oc2cc(O)cc(O)c2c1=O)c1cc(O)ccc1O`, the CC50 at 96 h in series [1] worked out at 45.2 µM. For the same molecule, the selectivity ratio in series [2] was found to be 2.3. In addition, the EC50 in the series with Influenza A virus was found to be 19.4 µM.

Regarding `Nc1cc(C(=O)Oc2c(-c3ccc(O)c(O)c3)oc3cc(O)cc(O)c3c2=O)ccc1O`, the CC50 at 96 h in series [1] stood at 60.1 µM. The selectivity ratio in series [2] worked out at 2.7. Also, the EC50 in the series on Influenza A virus stood at 22.6 µM.

As for `Nc1ccc(C(=O)Oc2c(-c3ccc(O)c(O)c3)oc3cc(O)cc(O)c3c2=O)cc1O`, the CC50 at 96 h in series [1] is 54.8 µM. The selectivity ratio in series [2] is 2.3. In addition, in the series with Influenza A virus, the EC50 was found to be 24.1 µM.

Regarding `O=C(Oc1cc(-c2oc3cc(O)cc(O)c3c(=O)c2O)ccc1O)c1cc(O)c(O)c(O)c1`, in the series with Influenza A virus, the EC50 is above 50 µM.

In the case of `NCCCOc1cc(-c2oc3cc(O)cc(O)c3c(=O)c2O)ccc1O`, the EC50 with Influenza A virus is above 50 µM.

In the case of `CCCOc1cc(O)cc2oc(-c3ccc(O)c(O)c3)c(O)c(=O)c12`, the EC50 in the series with Influenza A virus is above 50 µM.

Consider `O=c1c(OCc2ccccc2)c(-c2ccc(OCc3ccccc3)c(OCc3ccccc3)c2)oc2cc(OCc3ccccc3)cc(O)c12`, for which the EC50 in the series on Influenza A virus is above 50 µM.

Take `O=C(O[C@@H]1Cc2c(O)cc(O)cc2O[C@@H]1c1cc(O)c(O)c(O)c1)c1cc(O)c(O)c(O)c1` [EPIGALOCATECHIN GALLATE]: the CC50 at 96 h in series [1] was determined as 45.5 µM. In addition, the selectivity ratio in series [2] turned out to be 5.5. The EC50 in the series with Influenza A virus worked out at 8.3 µM.

With `O=c1c(O[C@@H]2O[C@H](CO)[C@@H](O)[C@H](O)[C@H]2O)c(-c2ccc(O)c(O)c2)oc2cc(O)cc(O)c12` [ISOQUERCETIN], the CC50 at 96 h in series [1] stood at 45.1 µM. In addition, in series [2], the selectivity ratio was 37.6. Also, the EC50 in the series with Influenza A virus is 1.2 µM.

Take `O=c1c(O)c(-c2ccc(O)c(O)c2)oc2cc(O)cc(O)c12` [QUERCETIN]: the CC50 at 96 h in series [1] is 83.4 µM. Besides, in series [2], the selectivity ratio came to 1.7. Also, the EC50 in the series on Influenza A virus is 48.2 µM.
